“Also recorded” adds a separate entry of the source.
Experiments:
AgrC-III [1] = biological target: T1, AgrC-III (Staphylococcus aureus, UniProt O33590); assay: AgrC-III antagonism assay; format: cell-based; conditions: ratio of IC50 values vs AIP-III D4A
[2] = test system: chimeric AgrC-III-IV receptor; assay: AgrC-III agonism assay; format: cell-based, Staphylococcus aureus; conditions: S. aureus RN9532 reporter strain
Outline: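 Uses an agr-null group-I strain carrying a P3-blaZ reporter plasmid. The chimeric receptor joins the group-III AgrC N-terminal sensor domain to the group-IV AgrC C-terminal histidine kinase domain, followed by the agrA coding sequence. Test peptides were serially diluted from stock to give dose-response data. β-lactamase activity was the read-out (modified literature assay), and EC50 was calculated from the curves.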

AgrC-III [3] = biological target: T1, AgrC-III; conditions: read-out: AgrC-III antagonism IC50 value (CI); S. aureus AH1747 group-III P3-gfp reporter; CI = 95% confidence interval; cited from earlier work
AgrC-III [4] = biological target: T1, AgrC-III; conditions: cited from earlier work
[5] = test system: constitutively active AgrC-I receptor mutant; conditions: cited from earlier work

Substance	fold weaker / reduced AgrC-III inhibitory activity relative to AIP-III D4A (AgrC-III [1])	AgrC-III agonistic activity in words [2]	IC50 (AgrC-III [3])	fold less active as AgrC-III inhibitor relative to AIP-I D5A (AgrC-III [4])	mode of action on constitutively active AgrC-I receptor mutant [5]	AgrC-III agonism EC50 value relative to AIP-III ([2]; Figure S-2)
Y-S-T-(C-D-F-I-M) [AIP-I]	10 fold	inactivity	0.522 nM	10 fold	–	–
I-N-(C-D-F-L-L) [AIP-III]	–	–	–	–	neutral antagonists	–
I-N-(C-A-F-L-L) [AIP-III D4A]	–	–	0.0506 nM	–	–	–
Y-S-T-(C-Y-F-I-M) [AIP-IV]	–	inactivity	0.46 nM	–	neutral antagonists	–
G-V-N-A-(C-S-S-L-F) [AIP-II]	–	inactivity	0.532 nM	–	inverse agonist	–
I-N-(C-D-F-L-dL) [AIP-III D-L7]	–	agonistic activity; also recorded: able to activate AgrC-III (with analogous activity as AIP-III	–	–	–	comparable to AIP-III

Reference: article PMC3887510 (Journal of the American Chemical Society, 2013)
